Results pooled from the literature.
Compare with care: the assays were run in different laboratories.
TMEM97: Sigma intracellular receptor 2 (TMEM97, Homo sapiens, UniProt Q5BJF2)
Serine protease HTRA1 S328A: Serine protease HTRA1 (Homo sapiens, UniProt Q92743, S328A)
PTGS2: Prostaglandin G/H synthase 2 (PTGS2, Homo sapiens, UniProt P35354)
tspO: tspO (Cereibacter sphaeroides, UniProt Q9RFC8)

With `CC(C)(C)[C@]1(O)CCN2C[C@@H]3c4ccccc4CCc4cccc(c43)[C@H]2C1` the Ki was 4.79 µM (TMEM97; ligand displacement, radioligand).
`CC(C)C[C@H](NC(=O)[C@H](CC(=O)O)NC(=O)[C@H](CC(=O)O)NC(=O)[C@H](CC(=O)O)NC(=O)[C@@H](NC(=O)[C@H](Cc1c[nH]c2ccccc12)NC(=O)[C@@H](N)CCC(=O)O)[C@@H](C)O)C(=O)N[C@@H](CO)C(=O)N[C@H](C(=O)N[C@@H](CC(=O)O)C(=O)N[C@@H](C)C(=O)O)C(C)C` has a Kd of 25.6 µM (Serine protease HTRA1 S328A; binding, ITC; pH 8).
`COc1cc(C(=O)N2CC[C@@H](O)[C@@H](N)C2)cc2nc(-c3cc4ccccc4n3CC3CC3)n(C)c12` gave an IC50 of over 100 µM (PTGS2; enzyme activity, inhibitor).
For `COc1cc2c(cc1OC)C(=O)C(CC1CCN(Cc3ccccc3)CC1)C2` (centres unmarked), the Ki was 0.084 µM (TMEM97; ligand displacement, radioligand).
`COc1ncccc1-c1cnn2ccc(N3CCN(C(=O)OC(C)C)CC3)nc12` gave an IC50 of 12 µM (Acetylcholine receptor subunit alpha (CHRNA1, Homo sapiens, UniProt P02708); ion current, inhibitor).
`CC(C)C[C@H](NC(=O)[C@H](Cc1ccccc1)NC(=O)c1cnccn1)B(O)O` has an IC50 of over 33 µM (Serine protease HTRA2, mitochondrial (HTRA2, Homo sapiens, UniProt O43464); enzyme activity, inhibitor).
The Kd of `CC[C@H](C)[C@H](NC(=O)[C@H](Cc1c[nH]c2ccccc12)NC(=O)[C@H](C)NC(=O)[C@H](C)NC(=O)[C@H](Cc1ccc(O)cc1)NC(=O)[C@@H](N)CO)C(=O)N[C@@H](CC(=O)O)C(=O)N[C@H](C(=O)N[C@@H](CCC(=O)O)C(=O)N[C@@H](CC(=O)O)C(=O)N[C@@H](CC(C)C)C(=O)O)C(C)C` is reported as 34 µM (Serine protease HTRA1 S328A; binding, ITC; pH 8).
For `C=CC1=C(C)/C(=C/c2[nH]c(Cc3[nH]c(/C=C4\NC(=O)C(C)=C4C=C)c(C)c3CCC(=O)O)c(CCC(=O)O)c2C)NC1=O`, the Kd was 4.7 µM (tspO; binding, fluorescence).
`CC[C@H](C)[C@H](NC(=O)[C@H](C)NC(=O)[C@H](CCCNC(=N)N)NC(=O)[C@H](CC(C)C)NC(=O)[C@@H](N)Cc1ccccc1)C(=O)N[C@@H](CCCNC(=N)N)C(=O)N1CCC[C@H]1C(=O)N[C@@H](CCCCN)C(=O)O` gave an IC50 of 0.74 µM (B1 bradykinin receptor (Rattus norvegicus, UniProt P97583); ligand displacement, radioligand; cell membranes).
`CCC(C)N(C)C(=O)c1cc2ccccc2c(-c2ccccc2Cl)n1` (centres unmarked) has a Kd of 10 µM (tspO; binding, fluorescence).
`CC(C)C[C@H](NC(=O)[C@H](CC(=O)O)NC(=O)[C@H](CC(=O)O)NC(=O)[C@H](CC(=O)O)NC(=O)[C@@H](NC(=O)[C@H](Cc1c[nH]c2ccccc12)NC(=O)[C@@H](N)CCC(=O)O)[C@@H](C)O)C(=O)N[C@@H](CO)C(=O)N[C@H](C(=O)N[C@@H](CC(C)C)C(=O)N[C@@H](C)C(=O)O)C(C)C` gave a Kd of 20.5 µM (Serine protease HTRA1 S328A; binding, ITC; pH 8).
`CN(C)CCOC(C)(c1ccccc1)c1ccccn1` (centres unmarked) has a Ki of over 10 µM (TMEM97; ligand displacement, radioligand).
The IC50 of `NC[C@@H]1[C@H]2CN3C(=O)c4cccn4[C@@H]4NC(N)=N[C@@]43[C@@H]2[C@]2(N=C(N)N[C@H]2O)[C@H]1Cl` (racemic) is reported as 4.8 µM (Proteasome subunit beta type-8, chymotrypsin-like site (PSMB8, Homo sapiens, UniProt P28062); enzyme activity, inhibitor).
For `Cc1cccc(CN2CCN(C(c3ccccc3)c3ccc(Cl)cc3)CC2)c1` (centres unmarked), the Ki was over 10 µM (TMEM97; ligand displacement, radioligand).
`O=c1c(O)c(-c2ccc(O)c(O)c2)oc2cc(O)ccc12` has a Kd of 0.94 µM (Ribosomal protein S6 kinase beta-1 (RPS6KB1, Homo sapiens, UniProt P23443); cell-free assay, competition with immobilised ligand).
With `Cc1c2ccncc2c(C)c2c1[nH]c1ccccc12` the Ki was over 10 µM (TMEM97; ligand displacement, radioligand).
With `O=C1Nc2ccccc2/C1=C/c1cn(-c2nc(Cl)nc(N3CCOCC3)n2)c2ccccc12` the IC50 was 2 µM (PTGS2; enzyme activity, inhibitor).
